This assay relates to Plasmodium falciparum. The assay can be described thus: Antiplasmodial activity against Plasmodium falciparum K1 as [3H]hypoxanthine uptake. It is filed as functional, organism-based. The conditions noted are these: K1, 72 h. The gist of the method: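 Erythrocytic stages of chloroquine- and pyrimethamine-resistant K1 strain grown in washed human A+ red cells, 2.5% hematocrit, 0.3% parasitemia. Medium was hypoxanthine-free RPMI 1640 with HEPES, NaHCO3, neomycin and AlbuMAX. DMSO stocks (10 mg/mL) tested as serial doubling dilutions for 48 h at 37 °C under 4% CO2, 3% O2, 93% N2. [3H]hypoxanthine then added for 24 h, cells harvested onto filters, scintillation counted.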

pIC50: −log10 of the molar value.

What is called pIC50 is the IC50 on a negative log10 scale, so that one unit is a factor of ten. In turn, `O=C(CCCOc1ccccc1)NC[C@H]1O[C@@H](n2cnc3c(NCc4ccc(Oc5ccccc5)cc4)ncnc32)[C@H](O)[C@@H]1O` had a pIC50 of 5.55.
`O=C(Cc1cccc2ccccc12)NC[C@H]1O[C@@H](n2cnc3c(NCc4ccc(Oc5ccccc5)cc4)ncnc32)[C@H](O)[C@@H]1O` had a pIC50 of 6.52.
Take `O=C(NC[C@H]1O[C@@H](n2cnc3c(NCc4ccc(Oc5ccccc5)cc4)ncnc32)[C@H](O)[C@@H]1O)c1ccc(Oc2ccccc2)cc1`: the negative logarithm of the IC50 (pIC50) was 5.48.
To `O=C(NC[C@H]1O[C@@H](n2cnc3c(NCc4ccc(Oc5ccccc5)cc4)ncnc32)[C@H](O)[C@@H]1O)c1cc(Cl)cc(Cl)c1` belongs 5.46.
Regarding `O=C(NC[C@H]1O[C@@H](n2cnc3c(NCc4ccc(Oc5ccccc5)cc4)ncnc32)[C@H](O)[C@@H]1O)c1ccc2c(c1)[nH]c(=O)n2Cc1ccccn1`, the pIC50 was 5.68.
Compound `COc1cccc(CC(=O)NC[C@H]2O[C@@H](n3cnc4c(NCc5ccc(Oc6ccccc6)cc5)ncnc43)[C@H](O)[C@@H]2O)c1` had a pIC50 of 5.47.
`O=C(NC[C@H]1O[C@@H](n2cnc3c(NCc4ccc(Oc5ccccc5)cc4)ncnc32)[C@H](O)[C@@H]1O)c1ccc2c(c1)[nH]c(=O)n2COc1ccccc1` showed a pIC50 of 5.48.
To `O=C(CCCc1c[nH]c2ccccc12)NC[C@H]1O[C@@H](n2cnc3c(NCc4ccc(Oc5ccccc5)cc4)ncnc32)[C@H](O)[C@@H]1O` belongs less than 5.07; to `CC(C)=CC(=O)NC[C@H]1O[C@@H](n2cnc3c(NCc4ccc(Oc5ccccc5)cc4)ncnc32)[C@H](O)[C@@H]1O`, 5.37; to `CC(C)CCC(=O)NC[C@H]1O[C@@H](n2cnc3c(NCc4ccc(Oc5ccccc5)cc4)ncnc32)[C@H](O)[C@@H]1O`, 5.34.
`O=C(NC[C@H]1O[C@@H](n2cnc3c(NCc4ccc(Oc5ccccc5)cc4)ncnc32)[C@H](O)[C@@H]1O)c1ccc2c(c1)ncn2Cc1ccccn1`: the pIC50 is 5.40.
`COCCCn1c(=O)[nH]c2cc(C(=O)NC[C@H]3O[C@@H](n4cnc5c(NCc6ccc(Oc7ccccc7)cc6)ncnc54)[C@H](O)[C@@H]3O)ccc21`: the pIC50 was 6.05.
Under `C=CCn1cnc2cc(C(=O)NC[C@H]3O[C@@H](n4cnc5c(NCc6ccc(Oc7ccccc7)cc6)ncnc54)[C@H](O)[C@@H]3O)ccc21` stands 5.57; under `O=C(CCCc1ccccc1)NC[C@H]1O[C@@H](n2cnc3c(NCc4ccc(Oc5ccccc5)cc4)ncnc32)[C@H](O)[C@@H]1O`, 5.59.
The compound `O=C(Cc1cccc(Cl)c1)NC[C@H]1O[C@@H](n2cnc3c(NCc4ccc(Oc5ccccc5)cc4)ncnc32)[C@H](O)[C@@H]1O` showed a pIC50 of 5.51.
In turn, `O=C(NC[C@H]1O[C@@H](n2cnc3c(NCc4ccc(Oc5ccccc5)cc4)ncnc32)[C@H](O)[C@@H]1O)c1ccc2c(c1)ncn2Cc1cccc2ccccc12` showed a pIC50 of 5.66.
For `CCCCCn1cnc2cc(C(=O)NC[C@H]3O[C@@H](n4cnc5c(NCc6ccc(Oc7ccccc7)cc6)ncnc54)[C@H](O)[C@@H]3O)ccc21`, the pIC50 was 5.82.
As to `CCCCn1c(=O)[nH]c2cc(C(=O)NC[C@H]3O[C@@H](n4cnc5c(NCc6ccc(Oc7ccccc7)cc6)ncnc54)[C@H](O)[C@@H]3O)ccc21`, the pIC50 is 5.51.
Under `COCCCn1cnc2cc(C(=O)NC[C@H]3O[C@@H](n4cnc5c(NCc6ccc(Oc7ccccc7)cc6)ncnc54)[C@H](O)[C@@H]3O)ccc21` stands 5.59; under `O=C(NC[C@H]1O[C@@H](n2cnc3c(NCc4ccc(Oc5ccccc5)cc4)ncnc32)[C@H](O)[C@@H]1O)c1ccc2c(c1)[nH]c(=O)n2CCC1=CCCCC1`, 5.54; under `CCN(CC)CCCC(C)Nc1ccnc2cc(Cl)ccc12` (stereo unspecified) [CHLOROQUINE], 6.05.

The values are drawn from ChEMBL document CHEMBL1152746, “Inhibitors of adenosine consuming parasites through polymer-assisted solution phase synthesis of lipophilic 5'-amido-5'-deoxyadenosine derivatives” (Bioorg Med Chem, 2009).
